Tn6 DDE FP: disrupts Tn6 cyclic peptide binding to fibrin D-Dimer-E complex | P02675 | actives 0.21% (n = 370,000) | Fibrin DD(E) TRITC-Tn6 fluorescence polarization displacement | inhibition, % at 8.3 µM;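 active = inhibition above a per-campaign cutoff: mean of compounds within control limits plus 3 SD, cut at about 15% in these data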;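 note: 0% = median of all compound wells on the plate and 100% = blocking peptide control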
Tn7 DDE FP: disrupts Tn7 cyclic peptide binding to fibrin D-Dimer-E complex. P02675. FP displacement of FITC-Tn7 peptide from fibrin DD(E); 0% = median of compound wells per plate. inhibition, % at 8.3 µM. actives 0.13% (n = 370,000);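 active = inhibition above the mean of compounds falling within the control limits plus 3 SD of them, cut at about 14% in these data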;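 note: 0% = plate median of compound wells and 100% = 10 µM Aha-Tn7 peptide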
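assay system = human clot-derived fibrin DD(E) complex | quantity = Fibrin-DD(E) at 2 µM final | timing = 10 min preincubation, 3 h with tracer, room temperature | signal = fluorescence polarization | measure = percent inhibition | benchmarks = high control wells with 10 µM unlabelled Aha-Tn7 peptide (full inhibition) | replicates = singlicate testing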
ADAM10 inh: inhibits human ADAM10; O14672; recombinant ADAM10, EDANS/DABCYL FRET peptide cleavage, 3 h; inhibition, % at 7 µM; actives 0.62% (n = 370,000); AID 720582;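 active = inhibition above a per-campaign cutoff equal to the mean of compounds falling between control-based bounds plus 3 SD, cut at about 20% in these data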;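 note: 0% = DMSO wells while the 100% control is not disclosed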
Target sequence (O14672 214-748 limits assumed): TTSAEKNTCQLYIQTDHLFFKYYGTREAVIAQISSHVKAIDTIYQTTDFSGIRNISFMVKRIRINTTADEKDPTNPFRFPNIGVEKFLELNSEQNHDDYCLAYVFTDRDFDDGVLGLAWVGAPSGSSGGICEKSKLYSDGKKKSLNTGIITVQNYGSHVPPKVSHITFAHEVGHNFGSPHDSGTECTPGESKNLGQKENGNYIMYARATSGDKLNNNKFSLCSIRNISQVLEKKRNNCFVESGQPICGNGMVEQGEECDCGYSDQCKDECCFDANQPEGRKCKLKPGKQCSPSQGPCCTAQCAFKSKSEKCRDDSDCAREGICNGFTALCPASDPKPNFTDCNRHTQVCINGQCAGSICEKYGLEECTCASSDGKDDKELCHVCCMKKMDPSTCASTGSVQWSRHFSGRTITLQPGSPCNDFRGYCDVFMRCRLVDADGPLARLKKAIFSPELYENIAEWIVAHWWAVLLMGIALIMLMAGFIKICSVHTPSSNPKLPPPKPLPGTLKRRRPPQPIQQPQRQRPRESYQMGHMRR
ADAM17 inh: inhibits human ADAM17. recombinant ADAM17, EDANS/DABCYL FRET peptide cleavage. inhibition, % at 6.95 µM. actives 0.83% (n = 370,000);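 active = inhibition above the mean of compounds lying between control limits plus 3 SD, set per campaign, cut at about 8.5% in these data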;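 note: 0% = DMSO-only wells as the low control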
MT1-MMP act inh: inhibitors of human MT1-MMP activation; GFP/RFP ratio change, % at 20 µM; P50281; HT1080 RFP-PRO-GFP cells, GFP/RFP ratio fluorescence, overnight; percent of plate control window, DMSO zero; AID 651647; actives 0.061% (n = 360,000);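 active = GFP/RFP ratio change of at least 30% with cell ATP level not reduced by more than half and red fluorescence within 50% of control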
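Compound: 20 µM single dose, 1% DMSO / System: HT1080 RFP-PRO-GFP cells / Controls: DMSO and RFP-L50D-GFP cell wells / Read-out basis: GFP/RFP fluorescence ratio / Schedule: overnight compound exposure at 37 °C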
ADAM10 confirm: confirmation of inhibitors of human ADAM10. ADAM10 QFRET peptide cleavage, EDANS fluorescence. shares compounds with ADAM10 inh. inhibition, % at 6.95 µM. actives 1% (n = 2,100). AID 743208;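 active = inhibition above about 20% chosen separately for each screening run, limit read from the data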;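 note: 0% = DMSO wells and 100% = marimastat wells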
ADAM17 counter: ADAM17 inhibition, counter-screen for ADAM10 exosite hits; shares compounds with ADAM10 inh; ADAM17 QFRET peptide cleavage, EDANS fluorescence; inhibition, % at 6.95 µM; actives 0.5% (n = 2,100);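 active = mean triplicate inhibition above the solvent-only control wells' mean plus 3 SD, cut at about 12% in these data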;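 note: 0% = DMSO wells and 100% = marimastat wells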
ADAM10 ctr: inhibits human ADAM10 in ADAM17 exosite counter-screen; shares compounds with ADAM17 inh; recombinant ADAM10, EDANS/DABCYL FRET peptide cleavage, 3 h; inhibition, % at 6.95 µM; actives 47% (n = 2,900); AID 743256;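 active = mean inhibition over the triplicate runs exceeds the activity threshold set in the earlier primary screen, cut at about 20% in these data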;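 note: 0% = DMSO wells and 100% = marimastat wells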
ADAM17 confirm: human ADAM17 inhibition, confirmation | shares compounds with ADAM17 inh | recombinant ADAM17, EDANS/DABCYL QFRET peptide cleavage | inhibition, % at 6.95 µM | actives 65% (n = 2,900) | AID 743257;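 active = mean inhibition across replicates above the hit cutoff set in the primary screen, cut at about 8.5% in these data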;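 note: 0% = DMSO wells and 100% = marimastat wells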
Numbers without * were called inactive; i = inactive; · = no result given. Compounds with a hit are over-represented: about 1.6% of the library has one in this group of screens.

SMILES	Tn6 DDE FP	Tn7 DDE FP	ADAM10 inh	ADAM17 inh	MT1-MMP act inh	ADAM10 ctr	ADAM17 confirm	others
Cc1cc(Nc2cccc(Br)c2)cc(=O)n1-c1cccc(Br)c1	-0.6	-5.3	-1.4	2.7	·	·	·
O=C(N[C@H](Cc1ccccc1)C(=O)NCCN1CCOCC1)[C@H]1O[C@@H](n2ccc(=O)[nH]c2=O)[C@H](O)[C@@H]1O	5.3	3.3	-7.5	-3.7	·	·	·
Cc1cccc(NC(=O)Cn2c(=O)n(CCc3c[nH]c4ccccc34)c(=O)c3cccnc32)c1	-5.5	-7.2	19.9*	10.1*	·	26.7*	16.7*	ADAM10 confirm=7.0;ADAM17 counter=2.6
O=C(CSc1nc2ccccc2[nH]1)Nc1ccc(F)c(F)c1	3.0	-1.4	21.4*	10.1*	3.5	9.5	4.1	ADAM10 confirm=0.8;ADAM17 counter=0.2
CCc1c(C)nc2ncnn2c1NCc1cccs1	-1.8	-4.0	-4.7	-3.0	-3.3	·	·
CCCCCCCCN1CCS(=O)(=O)N(Cc2ccc(C(F)(F)F)cc2)C(C(=O)OC)C1 (configuration not stated)	2.7	4.0	-8.0	-3.0	·	·	·
COc1ccc(/C=C2\CCCC3C2=NN(C(=O)CSc2ncn[nH]2)C3c2ccc(OC)cc2)cc1 (configuration not stated)	-1.8	10.1	10.9	3.4	-11.9	·	·
O=C(Nc1nccs1)c1ccc(-c2ccc(Cl)cc2Cl)o1	-7.8	1.2	2.7	5.7	5.9	·	·
C[C@H]1CN([C@@H](C)CO)C(=O)CCCn2cc(nn2)CO[C@@H]1CN(C)S(=O)(=O)c1ccccc1F	-1.7	-2.2	-8.6	-0.4	·	·	·
Nc1c(C(=O)O)ccc2c1C(=O)c1ccccc1C2=O	14.8	2.8	0.7	1.3	31.1	·	·
Cc1nc(-c2ccc(F)cc2)c(CC(=O)N(C)CC(=O)Nc2ccc(Cl)c(C(F)(F)F)c2)s1	-7.2	-4.2	31.6*	18.9*	9.0	25.5*	14.5*	ADAM10 confirm=1.4;ADAM17 counter=0.9
O=C(CN1CCN(S(=O)(=O)c2ccc(Br)cc2)CC1)N/N=C/c1ccc(Cl)c([N+](=O)[O-])c1	6.4	-7.9	25.7*	11.3*	7.2	26.1*	13.8*	ADAM10 confirm=1.8;ADAM17 counter=0.5
O=C(COC(=O)Cc1c[nH]c2ccccc12)Nc1cccc(Br)c1	0.8	-8.0	26.4*	11.2*	-2.2	7.0	8.9*	ADAM10 confirm=3.9;ADAM17 counter=0.5
CCCCN(C)c1nc(C)nc2c1nnn2Cc1ccccc1	2.4	-2.4	1.9	0.7	·	·	·
Cc1cccc(COc2ccccc2C(=O)N(C)CC(=O)Nc2cccc(F)c2)c1	-2.2	-5.4	23.4*	11.3*	1.3	16.0	12.7*	ADAM10 confirm=-0.7;ADAM17 counter=0.1
COc1cc(C(=O)NCC(=O)N/N=C/c2cccc(OC(=O)c3ccco3)c2)cc(OC)c1OC	3.0	0.3	2.1	1.6	1.0	·	·
O=C(COc1ccc(Cl)cc1)N1CCN(c2ccc([N+](=O)[O-])c(N3CCCCC3)c2)CC1	7.5	-3.8	20.3*	8.9*	0.2	25.1*	12.9*	ADAM10 confirm=4.6;ADAM17 counter=1.6
Cc1ccc(S(=O)(=O)Nc2ccc(SC(F)F)cc2)c(C)c1	4.3	-6.4	26.6*	11.4*	1.6	23.4*	11.1*	ADAM10 confirm=3.1;ADAM17 counter=2.0
COc1ccc(NS(=O)(=O)c2cccc(N/C(=N\S(=O)(=O)c3ccccc3)c3ccc(F)cc3)c2)cc1	-0.6	1.3	21.3*	8.7*	-6.6	23.7*	15.3*	ADAM10 confirm=4.4;ADAM17 counter=1.2
O=C(COc1ccc([N+](=O)[O-])cc1Cl)N(C1CCCCC1)C1CCS(=O)(=O)C1 (configuration not stated)	0.1	7.3	-6.3	-6.0	-0.9	·	·
Cc1ccccc1-c1ccc2c(c1)[C@@H]1C[C@H](N(C)C(=O)Nc3ccccc3)[C@H]([C@H](C)O)CN1CC2	0.8	-2.2	-40.1	-7.8	·	·	·
CCCCNC(=O)CCn1nc(-c2ccccc2)ccc1=O	4.1	9.7	-1.8	-3.3	1.1	·	·
COc1ccc(S[C@]2(C(=O)N3CCCC3)CC(=O)N(C(=O)CCc3ccccc3)[C@@H]2c2ccc(OC)cc2)cc1	-1.7	-1.7	5.7	2.3	·	·	·
Cc1ccc(C)c(OCC(=O)N(C)CC(=O)Nc2ccc(Cl)c(C(F)(F)F)c2)c1	-1.1	-10.8	22.9*	8.8*	15.1	31.1*	17.3*	ADAM10 confirm=3.9;ADAM17 counter=0.5
Cc1cc(C)c2cccc(N)c2n1	6.9	2.5	-7.6	-2.3	-15.5	·	·
SMILES	Tn6 DDE FP	Tn7 DDE FP	ADAM10 inh	ADAM17 inh	MT1-MMP act inh	ADAM10 ctr	ADAM17 confirm	others
COc1ccc(NC(C)C(=O)N/N=C/c2ccccc2OCc2cccc(Br)c2)cc1 (configuration not stated)	-5.9	7.7	21.4*	8.8*	-2.8	48.0*	21.8*	ADAM10 confirm=11.5;ADAM17 counter=3.1
Cc1ccc(NC(=O)COC(=O)c2cccc(OC(F)F)c2)cc1S(=O)(=O)N1CCCCC1	-3.2	10.2	12.2	9.1*	3.9	45.1*	25.2*
COCCN=c1scc(-c2cc(OC)ccc2OC)n1/N=C/c1c[nH]c2ccccc12	3.7	-1.1	20.1*	11.0*	-2.5	15.6	12.2*	ADAM10 confirm=17.3;ADAM17 counter=6.5
CCOC(=O)c1c(C)[nH]c(C)c1S(=O)(=O)N1CCN(c2cccc(C)c2)C(C)C1 (configuration not stated)	4.4	5.3	20.2*	9.1*	0.1	11.3	6.0	ADAM10 confirm=0.8;ADAM17 counter=0.0
CCOc1cc(-c2nc(-c3ccccc3)c(-c3cc([N+](=O)[O-])ccc3C)[nH]2)ccc1O	-4.3	-1.3	30.9*	11.5*	0.9	21.1*	11.9*	ADAM10 confirm=7.0;ADAM17 counter=3.1
COc1ccc(C2=Nc3ccccc3NC(=O)C2N(C(=O)c2ccnc3ccccc23)c2ccccc2)cc1 (configuration not stated)	-4.6	3.8	33.0*	17.5*	2.8	21.5*	14.5*	ADAM10 confirm=3.3;ADAM17 counter=0.6
C=CCNc1cccc2c1S(=O)(=O)N[C@@H](C)CO2	0.2	-3.4	-6.3	-3.0	·	·	·
CCOC(=O)N1CCN(C(=O)C[C@H]2C[C@@]3(C(=O)OC)C(=C[C@H](C(C)C)O[C@@H]3C3CC3)N(Cc3ccc4c(c3)OCO4)C2=O)CC1	-3.8	-6.7	2.5	1.8	·	·	·
CN(CC(=O)Nc1ccc(Cl)c(C(F)(F)F)c1)C(=O)CC1Sc2ccccc2NC1=O (configuration not stated)	-3.4	3.0	33.4*	13.5*	1.8	26.3*	12.9*	ADAM10 confirm=1.1;ADAM17 counter=0.3
CC(C)C[C@@H]1NC(=O)[C@@H]2CSCCS(=O)(=O)N2C1=O	-5.1	3.6	-7.0	-4.2	·	·	·

Compound activity from PubChem BioAssay.
